An excerpt weighted towards active compounds, which were near 12% of everything screened.
L major viab – reduces viability of Leishmania major promastigotes; inhibition, % at 10 µM; 9% of 200,000 active; resazurin fluorescence viability; in the data active = inhibition above about 50%;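 also: promastigotes grown with compound for 44 hours at 28 °C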
Dynein transport – blocks dynein driven cargo transport along microtubules; AID 1381; z-score, hits read low; 0.47% of 220,000 active; 3617.4 mouse cells, GR-EGFP nuclear translocation imaging; test concentration mostly 20 µM; stimulated with dexamethasone, 1 µM; stronger effect = lower value;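 active = plate z-score of nuclear minus cytoplasmic receptor signal below a set negative limit, without overly bright fluorescence or cell loss, cut at about -3.5 in these data, passing the limit was not always enough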;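 also: z-score of nuclear minus cytoplasmic ring GR-EGFP intensity difference per well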
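medium = tetracycline-free induction medium containing charcoal-stripped FBS | also added = 1.0 µM final dexamethasone stimulus | schedule = 48 h induction, 1 h compound, 30 min dex at 37 °C | technique = fixed, Hoechst-stained cells imaged at 10x for EGFP | measure = GR-EGFP nuclear translocation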
b-catenin transl – modulators of beta-catenin nuclear translocation | HeLa beta-catenin nuclear translocation, immunofluorescence imaging | nuclear translocation activity, % at 5 µM | AID 1665 | 0.3% of 190,000 active;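 active = nuclear translocation activity above 50% at 5 µM, with a well cell count of 50 or more; inconclusive = wells under 50 cells across six images, flagged as toxic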;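 also: per-cell ratio of nuclear to cytoplasmic median beta-catenin stain intensity; plate controls were DMSO negative control for no effect and GSK-3 inhibitor IX positive control for full effect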
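System: HeLa cells, endogenous beta-catenin; compound dosing: 5 µM primary single dose, 0.1% DMSO, 0.02–20 µM confirmation series; incubation: 24 h compound exposure at 37°C, 5% CO2; signal: beta-catenin immunofluorescence imaging with DAPI; evaluation: % activation, nuclear-to-cytoplasmic median beta-catenin signal ratio per cell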
CHOP inhibitor – inhibitors of CHOP induction in ER stress response; 3.8% of 220,000 active; inhibition, % at 10 µM; CHO-K1 CHOP-promoter luciferase, tunicamycin-induced, 15-18 h;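 active = compounds that reduced the stress-induced luciferase reporter signal by more than about 70% of percent inhibition, limit read from the data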;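 also: 0% = tunicamycin plus vehicle and 100% = wells without tunicamycin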
MT stabilizer – microtubule stabilizers in HeLa cells | 0.83% of 200,000 active | HeLa tubulin immunostaining HCS, 24 h; share of cells brighter than vehicle mean+2SD | AID 2205 | % tubulin-high responders, % at 10 µM;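 active = plate Z-score above 3 for both tubulin-high and condensed-nucleus cell shares, with cell loss under 80%, at 10 µM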;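 also: anti alpha tubulin signal scored within the nucleus-defined area of each cell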
Autophagy mod – alters autophagy in cells | 0.98% of 190,000 active | calls only at 10 µM (by protocol) | MEF GFP-LC3 puncta imaging; test concentration mostly 10 µM | AID 463193;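 active = percentage of spot-positive cells more than 3 SD above its plate mean, without a fluorescence outlier flag or 80% toxicity; inconclusive = no clear call, values can overlap the other calls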;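 also: spot-positive cell cutoff set from DMSO-treated cells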
Dynein inh conf – dynein cargo transport inhibition, confirmation. shares compounds with Dynein transport. 3617.4 GR-EGFP nuclear translocation imaging, dexamethasone-induced. calls only at 20 µM. 69% of 1,000 active. AID 463116;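 active = inhibition of receptor movement into the nucleus at or above a set limit in both runs, with normal cell brightness and cell count; inconclusive = limit reached in only one run, brightness and count normal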;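 also: dexamethasone at 1 µM final in well for 30 min; nuclear minus cytoplasmic GR-EGFP mean intensity difference in channel 2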
* marks the source's active call; other numbers are inactive results; i = inactive; ? = inconclusive; nt = no result given; + = active, no number.

SMILES	L major viab	Dynein transport	b-catenin transl	CHOP inhibitor	MT stabilizer	Autophagy mod	Dynein inh conf
CCCCC1OC2(C)OC(=N)C1(C#N)C(C#N)(C#N)C2c1ccccc1 (stereo unspecified)	12.9	-4.47*	0.0	-70.6	4.1	i	+
O=C(O)[C@H](Cc1ccccc1)NC(=O)N1CCN(c2ccc(F)cc2)CC1	nt	0.0113	1.1	4.0	nt	nt	nt
O=C(N/N=C/c1ccc(N2CCCCC2)o1)c1ccccc1	13.6	-3.77*	-4.9	-14.6	2.0	i	i
C/C(=N\NC(N)=O)c1ccccc1Cl	nt	1.96	-0.5	21.6	nt	nt	nt
O=C(/C=C/Nc1ccccc1O)c1ccco1	nt	0.115	0.2	7.5	nt	nt	nt
COC(=O)c1cc(=O)n(CCc2ccccc2F)c(=Nc2ccc(F)c(Cl)c2)s1	98.6*	-4*	nt	16.9	3.7	i	+
Cc1nc([N+](=O)[O-])c(Br)n1CC(=O)c1ccccc1	95.5*	-5.27*	-0.1	-96.8	2.0	i	+
CCCCN(C(=O)c1ccc(NC(=O)C(C)C)cc1)c1ccccc1	17.1	-0.659	0.6	12.7	6.8	i	nt
O=C(O)c1ccc(NC2=C/C(=N/S(=O)(=O)c3ccccc3)c3ccccc3C2=O)cc1	100.0*	-4.23*	-1.5	103.0*	1.7	i	+
CCOC(=O)c1cccc(NC(=O)CN(c2ccc(OC)cc2)S(=O)(=O)c2c(C)noc2C)c1	43.7	0.693	-3.2	29.7	4.3	i	nt
O=C(NC(=S)Nc1ccc(-c2ccc(CO)o2)cc1)c1cccs1	-6.3	-6.62*	-2.5	-20.0	2.0	i	i
CCCNC(=O)Cn1sc2nc(C)cc(C)c2c1=O	nt	-4.78*	0.3	-25.2	nt	nt	i
Cc1ccc(NC(=O)CN(C)C(=O)Cn2ncc(Cl)c(Cl)c2=O)cc1	73.5*	-6.33*	-1.3	-151.1	4.7	i	+
CC(=O)c1ccc(N2CCN(C(=O)COc3ccccc3F)CC2)c(F)c1	1.6	-0.358	-3.8	10.2	4.7	i	nt
O=S(=O)(CCSc1nc2ccccc2o1)c1nc2ccccc2s1	98.3*	-4.07*	nt	nt	2.6	+	+
O=C(CCC(=O)Nc1ccc(Cl)cc1Cl)N/N=C/c1ccc([N+](=O)[O-])o1	100.7*	-5.2*	-4.3	-39.9	3.3	i	+
CC(C)(C)c1cc(CN(CCO)CCO)cc(C(C)(C)C)c1O	-2.5	-5.84*	nt	22.2	2.3	i	+
CSc1nnc(C)c(/C=C/Nc2ccc(C)cc2)n1	-2.9	-8.27	2.9	47.0	2.4	i	+
O=C(NN1CCN(Cc2ccccc2Cl)CC1)c1ccc(Cl)cc1	15.9	-0.731	-0.1	17.0	2.4	i	nt
NC(=O)CC[C@H](NC(=O)OCc1ccccc1)C(=O)OCc1ccc(Cl)cc1	20.6	-0.778	nt	60.7	0.7	i	nt
OCCNNC(=S)NC1CC2C=CC1C2 (stereo unspecified)	nt	-0.422	1.9	6.8	nt	nt	nt
O=S(=O)(CCSc1ccccn1)c1nc2ccccc2s1	31.5	-4.02*	nt	nt	5.1	+	+
CCOC(=O)C1=C(C)N=C2c3ccccc3C(=O)C2C1c1ccccc1 (stereo unspecified)	-3.0	2.07	2.6	24.1	2.9	i	nt
O=C1CN(C(=O)Cn2ncc(Cl)c(Cl)c2=O)c2ccccc2N1	73.8*	-6.8*	-7.0	92.0*	4.2	i	+
Cc1nc([N+](=O)[O-])c(Br)n1CC(=O)c1ccc(Br)cc1	97.9*	-4.25*	nt	-30.6	2.0	i	+
SMILES	L major viab	Dynein transport	b-catenin transl	CHOP inhibitor	MT stabilizer	Autophagy mod	Dynein inh conf
O=C(NC12CC3CC(CC(C3)C1)C2)OCCNC1CCCCC1	nt	2.28	-2.7	-10.8	nt	nt	nt
COc1cc(C(=S)N2CCN(c3ccccc3Cl)CC2)cc(O)c1O	16.0	-0.215	1.7	21.4	4.6	i	nt
COC(=O)c1ccc(NC(=O)c2ccccc2N(C)S(=O)(=O)c2ccccc2)cc1	4.5	-0.0146	-4.4	20.6	0.8	i	nt
C=CCn1c(NCc2ccccc2)nc2ccccc21	22.9	-0.755	nt	-33.8	4.8	i	nt
COc1ccc(NC(=O)c2oc3cc(C)c(C)cc3c2C)c(OC)c1	-3.5	-4.05*	-1.4	-10.3	1.4	i	i
O=C(CSCC(=O)Nc1ccc2ccccc2c1)NCc1ccccc1	-0.5	0.297	-2.6	-15.0	2.9	i	nt
C=CCN(C(=O)c1cccc(N2C(=O)C3CC=CC(C)C3C2=O)c1)c1ccccc1 (stereo unspecified)	-9.1	-0.279	nt	15.2	2.3	i	nt
CCOC(=O)N1CCC(NS(=O)(=O)c2ccc(C#N)cc2)CC1	nt	-0.92	-1.7	0.2	nt	nt	nt
COc1ccc(-c2[nH]n(-c3ccc([N+](=O)[O-])cc3)c(=O)c2C=NCC2CCCO2)cc1 (stereo unspecified)	-3.6	-0.87	0.3	-5.6	2.4	i	nt
CCOc1ccc(OCCn2nnc3ccccc3c2=O)cc1	-3.0	-0.52	-0.6	-10.7	1.2	i	nt
O=C(c1coc(=O)c(Br)c1)N1CCC(C(O)(c2ccccc2)c2ccccc2)CC1	nt	-4.54*	3.8	25.6	nt	nt	+
C=CCSc1nc(C)c(CCCC)c(=O)[nH]1	-1.4	-0.224	-0.3	-3.9	2.2	i	nt
Cc1nn(C(=O)c2cc3sccc3[nH]2)c(C)c1C	-6.9	-0.297	1.9	50.3	3.1	i	nt
COC(=O)CN1C2=NCCCN2c2ccccc21	-4.5	-1.24	0.4	-24.1	4.6	i	nt
Cc1ccc(CN=Cc2[nH]c3ccc(Br)c(Cl)c3c2O)cc1	22.8	-4.26	-2.5	-12.5	1.7	+	+
Cn1c(=O)oc2cc(S(=O)(=O)N3CCC(C(=O)NCCc4ccccc4)CC3)ccc21	nt	0.00519	0.0	4.3	nt	nt	nt
CN(C(=O)CO/N=C/c1ccc(Cl)cc1)c1ccccc1	-0.9	-0.602	-0.3	20.7	3.7	i	nt
CCn1nc([N+](=O)[O-])c(C(C#N)c2nc3cc(C(F)(F)F)ccc3s2)c(Cl)c1=O (stereo unspecified)	-4.6	-4.4*	-4.9	27.1	2.6	i	+
COc1ccccc1CN1C(=O)CN(C2CCCCCC2)C(=O)C1c1ccc(F)cc1 (stereo unspecified)	19.3	-0.923	0.6	2.2	0.4	i	nt
COC(=O)c1ccc2nc(NC(=O)C(C)C)sc2c1	6.3	0.395	0.5	-21.8	2.9	i	nt
CC1=CC(=O)C(C(C)C)=CC1=NC(=O)c1ccc(C)cc1	8.0	-4.93*	-1.5	106.7*	2.7	i	?
Cc1ccc2nc(SCC(=O)Nc3ccc(C(N)=O)cc3)[nH]c2c1	13.1	-6.66*	1.4	23.8	4.0	i	i

Screening data (PubChem BioAssay)
